Measured values taken from the M2OR odorant receptor database.

Tests used:
Conditions in all cases: stereoisomer not certain
UniProt A2ATE5 = target: T1, UniProt A2ATE5
T1 sequence (whole entry): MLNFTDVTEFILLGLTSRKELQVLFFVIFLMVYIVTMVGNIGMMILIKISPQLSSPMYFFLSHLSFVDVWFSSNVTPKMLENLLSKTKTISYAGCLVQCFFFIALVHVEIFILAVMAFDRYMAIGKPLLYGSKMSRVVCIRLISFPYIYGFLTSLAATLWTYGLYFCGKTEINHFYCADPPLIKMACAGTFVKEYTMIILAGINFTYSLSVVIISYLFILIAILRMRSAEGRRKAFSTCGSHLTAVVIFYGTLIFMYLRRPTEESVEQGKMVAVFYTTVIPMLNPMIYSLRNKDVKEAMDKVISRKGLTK
Summary of the method: (§1)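 Values were gathered from published papers (main text and supplementary material), with extra details requested from the original authors when needed, and checked for typos and inconsistencies. Each receptor–molecule pair is called responsive (active) if the original authors judged the measured signal statistically different from baseline, and non-responsive (inactive) otherwise. Assay methods varied by source, often transient mammalian cell-line luciferase assays. Recorded details include cell line, G-protein, co-transfected protein and tags.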

UniProt A2AVB0 = target: T2, UniProt A2AVB0
T2 sequence (whole entry): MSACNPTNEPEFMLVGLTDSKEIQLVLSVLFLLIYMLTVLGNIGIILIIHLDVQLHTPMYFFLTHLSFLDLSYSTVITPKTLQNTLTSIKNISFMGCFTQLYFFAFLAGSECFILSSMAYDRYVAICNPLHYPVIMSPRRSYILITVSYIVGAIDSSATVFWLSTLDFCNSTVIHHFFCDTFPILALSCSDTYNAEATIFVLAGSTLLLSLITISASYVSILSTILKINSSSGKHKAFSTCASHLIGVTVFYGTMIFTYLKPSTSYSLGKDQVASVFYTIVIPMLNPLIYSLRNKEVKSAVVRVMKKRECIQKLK
Summary of the method: as §1

UniProt E9PVX1 = target: T3, UniProt E9PVX1
T3 sequence (whole entry): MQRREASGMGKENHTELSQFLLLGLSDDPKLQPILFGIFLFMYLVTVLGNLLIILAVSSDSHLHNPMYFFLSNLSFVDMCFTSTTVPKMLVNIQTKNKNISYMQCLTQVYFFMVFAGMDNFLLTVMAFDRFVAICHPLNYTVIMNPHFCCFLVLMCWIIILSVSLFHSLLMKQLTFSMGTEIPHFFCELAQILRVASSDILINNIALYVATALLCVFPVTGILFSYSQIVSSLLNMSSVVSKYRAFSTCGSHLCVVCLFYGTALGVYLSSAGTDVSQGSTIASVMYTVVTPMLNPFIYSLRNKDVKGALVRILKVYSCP
Summary of the method: as §1

UniProt E9PZ66 = target: T4, UniProt E9PZ66
T4 sequence (whole entry): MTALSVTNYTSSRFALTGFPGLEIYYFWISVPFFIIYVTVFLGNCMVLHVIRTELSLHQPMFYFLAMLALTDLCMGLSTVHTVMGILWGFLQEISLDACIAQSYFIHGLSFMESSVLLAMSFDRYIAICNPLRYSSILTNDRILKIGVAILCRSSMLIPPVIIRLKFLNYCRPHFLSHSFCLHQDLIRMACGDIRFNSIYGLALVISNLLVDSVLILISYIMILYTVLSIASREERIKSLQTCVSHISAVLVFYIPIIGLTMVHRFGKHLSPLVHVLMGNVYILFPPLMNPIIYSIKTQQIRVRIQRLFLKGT
Summary of the method: as §1

UniProt E9Q4X7 = target: T5, UniProt E9Q4X7
T5 sequence (whole entry): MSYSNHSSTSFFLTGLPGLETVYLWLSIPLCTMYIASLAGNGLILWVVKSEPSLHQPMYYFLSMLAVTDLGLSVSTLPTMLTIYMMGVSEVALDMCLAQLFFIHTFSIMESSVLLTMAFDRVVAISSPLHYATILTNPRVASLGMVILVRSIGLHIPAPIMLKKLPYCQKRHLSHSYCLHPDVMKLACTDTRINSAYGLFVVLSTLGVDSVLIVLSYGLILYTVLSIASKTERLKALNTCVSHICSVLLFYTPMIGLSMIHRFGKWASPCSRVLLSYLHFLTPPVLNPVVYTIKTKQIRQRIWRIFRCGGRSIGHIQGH
Summary of the method: as §1

UniProt E9Q546 = target: T6, UniProt E9Q546
T6 sequence (whole entry): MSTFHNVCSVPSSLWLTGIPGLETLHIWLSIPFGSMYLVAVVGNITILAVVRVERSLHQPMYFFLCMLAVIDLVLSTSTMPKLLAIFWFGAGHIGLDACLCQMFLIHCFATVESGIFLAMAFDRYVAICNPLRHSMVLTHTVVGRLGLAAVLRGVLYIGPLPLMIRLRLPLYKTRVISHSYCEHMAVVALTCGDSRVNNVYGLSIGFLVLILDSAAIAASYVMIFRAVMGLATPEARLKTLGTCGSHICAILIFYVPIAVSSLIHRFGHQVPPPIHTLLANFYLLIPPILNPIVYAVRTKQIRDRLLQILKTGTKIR
Summary of the method: as §1

UniProt E9Q6Z7 = target: T7, UniProt E9Q6Z7
T7 sequence (whole entry): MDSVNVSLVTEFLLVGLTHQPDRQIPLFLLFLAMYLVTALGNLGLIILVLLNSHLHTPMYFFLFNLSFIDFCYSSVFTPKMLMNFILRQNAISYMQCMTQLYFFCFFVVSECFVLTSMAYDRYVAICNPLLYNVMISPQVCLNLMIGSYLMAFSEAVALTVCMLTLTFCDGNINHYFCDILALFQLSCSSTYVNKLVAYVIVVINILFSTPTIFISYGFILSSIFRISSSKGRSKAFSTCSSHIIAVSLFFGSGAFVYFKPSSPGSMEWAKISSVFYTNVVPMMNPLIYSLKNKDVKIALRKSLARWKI
Summary of the method: as §1

UniProt A2AVB5 = target: T8, UniProt A2AVB5
T8 sequence (whole entry): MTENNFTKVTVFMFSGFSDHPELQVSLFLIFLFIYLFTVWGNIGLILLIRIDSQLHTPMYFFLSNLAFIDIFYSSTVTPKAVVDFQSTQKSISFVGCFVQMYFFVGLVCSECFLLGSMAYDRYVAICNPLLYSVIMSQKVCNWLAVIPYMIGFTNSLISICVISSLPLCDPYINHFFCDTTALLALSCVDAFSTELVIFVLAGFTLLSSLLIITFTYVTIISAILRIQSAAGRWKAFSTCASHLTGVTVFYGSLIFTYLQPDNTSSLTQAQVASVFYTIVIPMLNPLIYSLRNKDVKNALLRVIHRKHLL
Summary of the method: as §1

UniProt B2RVX8 = target: T9, UniProt B2RVX8
T9 sequence (whole entry): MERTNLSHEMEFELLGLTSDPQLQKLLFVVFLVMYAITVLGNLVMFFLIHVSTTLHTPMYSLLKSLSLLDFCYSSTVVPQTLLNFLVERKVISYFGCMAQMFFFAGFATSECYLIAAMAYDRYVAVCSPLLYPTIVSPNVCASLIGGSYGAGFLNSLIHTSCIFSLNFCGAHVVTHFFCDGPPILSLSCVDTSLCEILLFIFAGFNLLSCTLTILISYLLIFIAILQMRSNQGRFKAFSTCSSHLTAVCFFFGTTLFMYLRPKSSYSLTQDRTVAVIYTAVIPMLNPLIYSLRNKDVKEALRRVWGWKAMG
Summary of the method: as §1

UniProt K7N609 = target: T10, UniProt K7N609
T10 sequence (whole entry): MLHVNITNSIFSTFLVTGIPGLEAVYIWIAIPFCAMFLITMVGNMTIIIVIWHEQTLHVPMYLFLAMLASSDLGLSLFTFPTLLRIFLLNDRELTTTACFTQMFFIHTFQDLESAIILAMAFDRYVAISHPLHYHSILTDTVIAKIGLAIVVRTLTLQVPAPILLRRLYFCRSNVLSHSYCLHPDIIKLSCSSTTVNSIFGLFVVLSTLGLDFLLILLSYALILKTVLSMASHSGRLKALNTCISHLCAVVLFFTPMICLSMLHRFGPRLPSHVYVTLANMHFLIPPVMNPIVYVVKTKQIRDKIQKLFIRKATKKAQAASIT
Summary of the method: as §1

UniProt E9PX47 = target: T11, UniProt E9PX47
T11 sequence (whole entry): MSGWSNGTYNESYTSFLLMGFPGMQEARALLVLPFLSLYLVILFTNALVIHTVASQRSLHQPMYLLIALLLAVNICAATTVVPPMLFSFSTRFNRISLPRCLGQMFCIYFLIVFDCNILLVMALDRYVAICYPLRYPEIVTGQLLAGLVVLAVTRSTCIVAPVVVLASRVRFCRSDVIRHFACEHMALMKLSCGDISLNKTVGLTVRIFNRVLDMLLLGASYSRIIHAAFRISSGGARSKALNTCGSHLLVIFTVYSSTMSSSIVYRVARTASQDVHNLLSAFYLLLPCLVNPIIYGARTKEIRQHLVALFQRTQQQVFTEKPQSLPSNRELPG
Summary of the method: as §1

Measured: odorant receptor agonist call

CCCCCCC(=O)OCCCC
not listed: UniProt A2AVB5 | UniProt B2RVX8 | UniProt K7N609 | UniProt E9PX47
inactive: all other assays above

Cc1ccc2c(c1)OCC(=O)CO2
not listed: UniProt A2AVB5 | UniProt B2RVX8 | UniProt K7N609 | UniProt E9PX47
inactive: all other assays above

CCCCCOC(=O)CCC
not listed: UniProt A2AVB5 | UniProt B2RVX8 | UniProt K7N609 | UniProt E9PX47
inactive: all other assays above

CCCCCC=CCCC=O
inactive: UniProt A2ATE5 | UniProt A2AVB0 | UniProt E9PVX1 | UniProt E9PZ66 | UniProt E9Q546 | UniProt E9Q6Z7
active: UniProt E9Q4X7

CCCCOC(=O)C(C)OC(=O)CCC (centres undefined)
inactive: UniProt A2AVB5 | UniProt B2RVX8 | UniProt E9Q546 | UniProt K7N609

CCCCCCCC(=O)[O-].[H+]
active: UniProt E9Q546
inactive: UniProt A2AVB5 | UniProt B2RVX8 | UniProt E9PX47 | UniProt K7N609

CCCC(C)C(=O)OCC (centres undefined)
not listed: UniProt A2AVB5 | UniProt B2RVX8 | UniProt K7N609 | UniProt E9PX47
inactive: all other assays above
